The target of test [1] is Myc/Max (Homo sapiens, UniProt P01106). As to the kind of experiment: TIRF-PBM: inhibition of Myc/Max equilibrium binding to DNA array. The note with it: 50 μM Mycro3, 10 nM Myc/Max. The method, boiled down:
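DyLight-labelled Myc/Max (His-tagged c-Myc and Max expressed separately in E. coli, then denatured and renatured together) with test compound (5 mM DMSO stock, 50 μM final). Equilibrium intensity from 5–10 replicate spots; E-box consensus vs mutated/absent bins compared by two-tailed t-test with Welch's correction.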

Test [2] relates to Myc/Max. To be noted: read-out: reported IC50; obtained with a cognate-binding site; cited from earlier work.
The subject of another test is STAT3. To be noted: STAT3, at this concentration (20 µM), in cells and in vivo; cited from earlier work.
The target of a further test is T1, P-STAT1 (Homo sapiens, UniProt P42224).
T1 sequence (P42224 1-750): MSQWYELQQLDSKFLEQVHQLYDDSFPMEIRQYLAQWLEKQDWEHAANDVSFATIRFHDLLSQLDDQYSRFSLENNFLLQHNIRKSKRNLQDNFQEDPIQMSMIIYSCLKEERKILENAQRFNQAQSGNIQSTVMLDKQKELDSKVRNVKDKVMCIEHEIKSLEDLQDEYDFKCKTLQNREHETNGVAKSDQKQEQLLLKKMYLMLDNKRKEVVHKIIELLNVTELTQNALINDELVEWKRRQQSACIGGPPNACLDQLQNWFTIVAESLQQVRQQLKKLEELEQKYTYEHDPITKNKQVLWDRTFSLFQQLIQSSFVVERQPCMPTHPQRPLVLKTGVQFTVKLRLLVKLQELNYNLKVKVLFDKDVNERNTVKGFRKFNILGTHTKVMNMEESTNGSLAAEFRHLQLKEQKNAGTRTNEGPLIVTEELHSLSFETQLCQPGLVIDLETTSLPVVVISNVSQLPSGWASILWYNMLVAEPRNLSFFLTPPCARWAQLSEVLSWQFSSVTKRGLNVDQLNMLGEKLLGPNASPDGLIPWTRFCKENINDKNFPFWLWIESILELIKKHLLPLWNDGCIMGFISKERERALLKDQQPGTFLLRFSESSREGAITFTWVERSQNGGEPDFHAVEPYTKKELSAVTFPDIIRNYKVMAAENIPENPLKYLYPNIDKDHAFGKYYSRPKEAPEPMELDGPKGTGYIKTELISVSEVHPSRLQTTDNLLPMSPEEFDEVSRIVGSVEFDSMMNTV
As to the kind of experiment: TIRF-PBM: inhibition of P-STAT1 equilibrium binding to DNA array. The note with it: 20 µM compound, 50 nM P-STAT1. A digest of the protocol: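 Phosphorylated STAT1 (50 nM), amine-labelled with DyLight dyes, with test compound (20 μM final, from 5 mM DMSO stock). Flowed >30 min at 25°C over dsDNA hydrogel microarray; TIRF read, 20 s exposures. Intensities from 5–10 replicate spots, binned as GAS palindrome with 3-nt spacer, half-GAS, or absent/misspaced GAS.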

The IC50 is the concentration that inhibits the measured activity by half.

Each structure is given as a SMILES string.

Sequence of Myc/Max (Homo sapiens, UniProt P01106) (P01106 whole entry): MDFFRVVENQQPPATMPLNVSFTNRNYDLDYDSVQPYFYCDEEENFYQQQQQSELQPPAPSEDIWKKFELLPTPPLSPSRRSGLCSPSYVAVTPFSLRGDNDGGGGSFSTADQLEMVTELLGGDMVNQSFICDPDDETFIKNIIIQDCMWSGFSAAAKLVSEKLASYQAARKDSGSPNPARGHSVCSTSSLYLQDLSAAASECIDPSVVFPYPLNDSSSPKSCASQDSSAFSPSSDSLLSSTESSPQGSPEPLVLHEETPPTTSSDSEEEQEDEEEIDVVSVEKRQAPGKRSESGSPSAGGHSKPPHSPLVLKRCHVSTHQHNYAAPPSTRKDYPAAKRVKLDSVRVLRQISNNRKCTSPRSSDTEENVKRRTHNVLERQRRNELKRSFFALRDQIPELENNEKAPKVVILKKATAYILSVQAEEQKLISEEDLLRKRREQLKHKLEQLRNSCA

`CCOC(=O)c1cnn(-c2ccccc2)c1NC(=O)c1cc2nc(-c3ccco3)cc(C(F)(F)Cl)n2n1` [Mycro3]: on Myc/Max [1], the “Myc/Max binding intensity at 'high affinity' sites, % signal” value turned out to be 68.5 ± 10.6% and the “Myc/Max binding signal at weaker affinity sites” value came to 66.2 ± 23.7%. Moreover, the IC50 in the test with Myc/Max [2] is 40 ± 13 µM.

As to `CC(=O)c1cccc2c1C(=O)c1cccc(O)c1C2=O` [LLL3], the “DNA binding, % of normal activity” value in the test with STAT3 is reported as approximately 40%. On P-STAT1, the “adjusted binding intensity at 'Half Sites'” value turned out to be 59.4 ± 15.5%; the “adjusted binding intensity at 'Poor Affinity' sites” value is reported as 42.4 ± 13.1%; the “average adjusted binding intensity at 'High Affinity' sites, % of the no-inhibitor control” value was 12.6 ± 4.9%; the “fold reduction in binding at 'High Affinity' sites” value was approximately 8 fold.

These data come from PMC3553987 (Nucleic Acids Research, 2012).
